Tested on: MS2 coat protein
Experiment: apparent Kd, MS2 coat protein; higher = weaker binding; RNA-MaP array; FMN 200 µM where present
Procedure, shortened: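 Two titrations, one without ligand and one with constant ligand, were run with SNAP-549-labelled MS2 coat protein from 0.7 or 1.5 nM, doubling to 3 µM. The targets were designs transcribed by stalled E. coli RNA polymerase on Illumina sequencing-chip clusters, in 100 mM Tris-HCl pH 7.5, 80 mM KCl, 4 mM MgCl2, BSA, DTT, yeast tRNA and Tween-20. The apparent Kd is the median of filtered per-cluster binding-curve fits, with green signal normalised to red-channel RNA signal and control-cluster median Fmax.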

[1] = designed as: OFF switch for flavin mononucleotide, no ligand
[2] = ligand present: flavin mononucleotide, designed as: OFF switch for flavin mononucleotide
[3] = designed as: ON switch for flavin mononucleotide, no ligand
[4] = ligand present: flavin mononucleotide, designed as: ON switch for flavin mononucleotide

Row | Sequence | apparent Kd [1] [nM] | apparent Kd [2] [nM] | apparent Kd [3] [nM] | apparent Kd [4] [nM]
1 | GUCAUCUCGUGAGGAUAUACAACACUGCUUCGGCAGUGUAUUAAGAUCACAUGAGGAUCACCCAUGUAGAAGGCACGAGCUGAU | 15 | 214 | – | –
2 | UGGAAUUGCGAGAAGGACAUGAGGAUCACCCAUGUAGGAUAUCGACCUAGGUGCAGAUCGUUAUAGGAUCUCUUCGCUUCUAGG | – | – | 16.7 | 7.14
3 | GGUAGACAAAGUCUACCAUUACGAACAUGAGGAUCACCCAUGUAGGAUAUGCUACUCAAAGAGUAGCAGAAGGACAUGUGUCUU | 29.8 | 143 | – | –
4 | UUUCAGCUCACAUGAGGAUCACCCAUGUCCGUUCGCCCGGACAGAAGGCACCCAUAACAAUGCGGUGAGGAUAUGUCAGCAAGG | – | – | 141 | 14
5 | AAAGAGGCGGAUCGCAACUACCAGCAGGAUAUGGGUGUUUUUACAUGAGGAUCACCCAUGUACAUCUAGAAGGGUUGGGUGUCC | – | – | 576 | 76.6
6 | AUCAGCUUGACAGGAUAUGCAUGUCAGCGAAAGCUGACAAUCUUAAUAACAUGAGGAUCACCCAUGUAGAAGGGUCGAGCUGAU | 17.1 | 20.3 | – | –
7 | AAUUAAUUAAUACAUGAGGAUCACCCAUGUAAUUAUUAGAUCUAGGAUAUCAGCUCGUUUAGAGCUGAGAAGGAGAUCACAUGU | – | – | 19.2 | 14.6
8 | AUUUUGUCAGGAUAUGAGUAGUAGGACGAAAGUGUUAUUAUUUAGAAGGGACAUGAGGAUCACCCAUGUUUCUC | 12.3 | 15.8 | – | –
9 | AGCCUACAUGAGGAUCACCCAUGUCAGGAUAUCUCGCGGCGCGUCAAGUUCACGCCGCAGAGAAGGGACUCGGG | 47.9 | 47.3 | – | –
10 | UGUAUGGACAGAGGAUAUACGGCUAGGAGAUACUAGCCACUAUUCCUCACAUGAGGAUCACCCAUGUAGAAGGCUGUCCAUACU | 17.2 | 120 | – | –
11 | AGCAUGUGAGGAUAUGCAGUUGACCGGUACGCCCAGUCAGGGCAGAAGGCACAUGAGGAUCACCCAUGUGAUAG | 44.7 | 122 | – | –
12 | GUAGCAUACGCAGGAUAUUCAUAUAAUAAAUAAACAUGAGGAUCACCCAUGUGGCGAAAGCCUUGGGAGAAGGGCGAAUGCUAC | – | – | 485 | 65.5
13 | AUGCCCUGAGGAUAUCUCAUCCCGCACAUGAGGAUCACCCAUGUUCUCCUCCGGGCUCCGAGAGAAGGCAGGCCCA | 55.6 | 87.2 | – | –
14 | UGGUGCUAGGGAGGAUAUGGGAAGAUACAUGAGGAUCACCCAUGUUUAAGAAUGCCGAGAGGCAACUAGAAGGCCCUAGUACCU | – | – | 457 | 20.9
15 | AAAAUAAGAACAGGAUAUGUGGGUUCGAAAAGCAAAGCUUUCCACAUGAGGAUCACCCAUGUGCCACAGAAGGGUUCGGGUGAU | – | – | 69.1 | 27.4
16 | AUAUAUGCUAACAUGAGGAUCACCCAUGUGUUAUACUUAAUAUAGGAUAUGUUUAUACUUUUUGGGCAGAAGGAUGGCAUAUAU | – | – | 26.1 | 21.8
17 | GGGUUCAUGUAAGGAUAUGUAUUGUUAAUCGGAGCAGAAGGUACAUGAGGAUCACCCAUGUCAACCUAGAGCAGGGCUUUUUAG | 27 | 110 | – | –
18 | GGUCUGCGAGGAUAUACAUGAGGAUCACCCAUGUGCGAGAUACUAGUGAGGUCGAUUGGUAGAAGGCGCGGACA | 105 | 66.6 | – | –
19 | UCGUGAAGGACAGGAUAUGGACAUGAGGAUCACCCAUGUACAUGGGAAUAUAUACUGAAUUUAUACUAGAAGGGUUACAUAAAU | 27.4 | 16.7 | – | –
20 | UUGGAGUACGUAGGAUAUGUAGGAUAUUCCUACAUGAGGAUCACCCAUGUUGACAUGGAGGAAGGACAGAAGGACGUGCUCCAU | – | – | 435 | 241
21 | GGGCUGUCAGGAUAUCCCGGGUUUGGGUAAACCCGGGCCCGGGAGAAGGGACAUGAGGAUCACCCAUGUGGCCC | 32.1 | 31.8 | – | –
22 | AUCAGCUCCUCAGGAUAUACAUCACUGCUUCGGCAGUGUAUUAAGAUCACAUGAGGAUCACCCAUGUAGAAGGGAGGAGCUGAU | 29.5 | 336 | – | –
23 | UGGAUGUGGGUUCCACAUGAGGAUCACCCAUGUACCGAUGAGAGAAGGCGCGCUGGUUCCCAGGGCGAGGAUAUCUACAUUCAA | 5.63 | 14.2 | – | –
24 | CUUUUAUUGGUCCAUUUUUUCUACAUGAGGAUCACCCAUGUGCAGGAUAUCGUGAUUAUUAUCAACGAGAAGGGCAGAUUCACG | 29.8 | 78.4 | – | –
25 | CACGGCGUAUCAGGAUAUGUGGGUGUCUGGACAUGAGGAUCACCCAUGUAAUCAGUAUUAGCCGUGCAGAAGGGAUCCGCUGUA | – | – | 35.2 | 60.3
26 | CAGCGAUAGCUGAAUGGUACAUGGGAGGAUAUGGGAAGAUACAUGAGGAUCACCCAUGUUAAAUACUAGAAGGCCCAUGUACCU | – | – | 14.9 | 5.45
27 | GACGGAUGUAUAGGAUAUCGACUGGAAUACAGUCGAGAAGGAUACAUGAGGAUCACCCAUGUAACCGUCAAUAAUAAUAAUAAU | 14 | 29.7 | – | –
28 | AAGAAGUCAGGAUAUCCUGCUCGUCACUUGCGUGAUGAGUAGGAGAAGGGACAUGAGGAUCACCCAUGUAAAGG | 137 | 267 | – | –

Row | Sequence | apparent Kd [1] [nM] | apparent Kd [2] [nM] | apparent Kd [3] [nM] | apparent Kd [4] [nM]
29 | GGCAGACAUGAGGAUCACCCAUGUCAGGAUAUUAGGCGAUCGUCGAUAGACGAUAGCCUGAGAAGGGACAUGCC | 23.8 | 54.1 | – | –
30 | UUAAUUAUACAAGGAUAUCUAUUGUAGUUUCGACAUACAUGAGGAUCACCCAUGUUAGUAUGUUUAGAGAAGGUGUAUUUUCAG | – | – | 28.1 | 25.2
31 | UGUGCGUCAGGAUAUUCUAUUUAUUACAUGAGGAUCACCCAUGUGAAUGUACAAGGGUGUGAAGAAGGGACUUGUC | 686 | 526 | – | –
32 | AAGUCUGGACGAGGAUAUCAGUUGUAUCUGGCAUCAACAUGAGGAUCACCCAUGUUGCAAUAGGGUGAGAAGGCGUUUGGGCAA | – | – | 278 | 29.7
33 | AGUGUCAUCGAGAAGGCCUCGACAUGAGGAUCACCCAUGUUGUAAUAUGGGAGGAUAUCGAUGAUACAGCUACGUUUCGUAGCA | – | – | 40.3 | 13.4
34 | GCCAUCGCAUGAGGAUAUGCUCCCGUUUCGGGAGCAGAAGGCAUGUCGUAAGACAUGAGGAUCACCCAUGUAGUUAAGAUGGCA | – | – | 855 | 59.6
35 | GUAGCAUGCCAAGGAUAUUCAUAUAGUAGGCAAACAUGAGGAUCACCCAUGUAAUGAUCGCAGUGGGAGAAGGUGGGAUGCUAC | – | – | 31.8 | 21.1
36 | UUGUUACAUGAGGAUCACCCAUGUGAGGAUAUGGUUCGGUACUGUCCUGUCGCGUACUCCAGAAGGCACAUGUU | 63.6 | 182 | – | –
37 | UAAAAGCGGAAGGAUAUGUGUCUAAAGUCUGUAGCAGAAGGUCCGACAUGAGGAUCACCCAUGUGACCUGGUGC | 11.1 | 13.9 | – | –
38 | GUGUGAAUAAGAGGAUAUAUACAACAUGAGGAUCACCCAUGUACCCGUGUAGUAGAAGGUUUGUUUUUAUAUAAUAUUAUAUUU | – | – | 27.4 | 22.8
39 | UUAAAUCAUGUAGGAUAUGCAUGGCGAAGCUACGCAGAAGGACAUGAGGAUCACCCAUGUUAUAGCGUCUGGAAACAGAUGCAA | 101 | 177 | – | –
40 | AGUAACAGAGGAUAUACUGUUUUAUGUAUUUAUUAUUUUAAACAUGAGGAUCACCCAUGUAGAAGGCUGAAUGA | 24.5 | 23.3 | – | –
41 | AUUAUGACCGAGUUAUACCUCUAAACAUGAGGAUCACCCAUGUAGGAUAUCAGCACGAUAAGUGCUGAGAAGGACAUCUCGGUC | 17.2 | 27 | – | –
42 | AAAGUGUGAGGAUAUCCGGGACUGGGCCGGGAGGUUCGGAAGGAGAAGGCACAUGAGGAUCACCCAUGUAACGG | 59.3 | 44.3 | – | –
43 | GAGUAGUUAAAAGGAUAUUGAUUAUUGUAGGAUCAAGAAGGUUUUAACAUGAGGAUCACCCAUGUAGGACUAUUCCUGUGUAUC | – | – | 16.5 | 14.8
44 | UUGGACGUCGUAGGAUAUGUAGGAUAUUUCUACAUGAGGAUCACCCAUGUUGACAUGGAAGAAGGACAGAAGGACGAUGUCCAU | – | – | 123 | 5.64
45 | GCGAUUAAGUAGAAGGUACGAUAUAUAUCAUUGUAAGGAUAUACUUACAUGAGGAUCACCCAUGUUAAAGGUUAUAAUAAUCGC | – | – | 94.6 | 28
46 | GUAGCAACAUGAGGAUCACCCAUGUAGGAUAUCGCUAUUGUAAUCAUGUUACAUGAUUACAAUAGCGAGAAGGACGUGAGCUAC | 8.43 | 11.4 | – | –
47 | AAAACAUGAGGAUCACCCAUGUAUAGAUCGGUUGAUAGGAGUGAGGAUAUGCUUAAAAUAAGGUAGCAGAAGGCACUGGGUACA | – | – | 37.1 | 40.1
48 | UUCGAACAAGUCAGGAUAUGGUUAUUGGUGUGUGACUAGAAGGGACAUGAGGAUCACCCAUGUGCACCUACCAU | 16 | 16.7 | – | –
49 | GAAUAAUUGAUCCAUUUUUAAAACAUGAGGAUCACCCAUGUGCAGGAUAUCGAUAGUUUUAAAUUCGAGAAGGGCAAGAACUGU | 128 | 173 | – | –
50 | CAUCAGUCUGUGAGGAUAUUGGUCGAGUGACUUAUUAAGAAGGCACAUGAGGAUCACCCAUGUGGGAAGUCAGG | 24.3 | 26.6 | – | –
51 | UUGGACGUCAUAGGAUAUGUAGGAUAUUCCUACAUGAGGAUCACCCAUGUUGACAUGGAAGAAGGACAGAAGGACGAUGUCCAU | – | – | 665 | 10.7
52 | UGGUACUAGGGAGGAUAUGGUAAGAUACAUGAGGAUCACCCAUGUUUAAGAAUGCCGAGAGGCAACUAGAAGGCCCUAGUACCU | – | – | 6.47 | 5.04
53 | GGUACCAUCACAGGAUAUGCUUUCCAUUGGGAAGCAGAAGGGUGUAACAUGAGGAUCACCCAUGUGGUGCCAGGGCGUGAGCCU | – | – | 217 | 15.2
54 | UUUACCAGAGGAUAUGCGAAUAAAUAAAACUUUUUUUUUUAACAUGAGGAUCACCCAUGUAGAAGGCUGCUUUU | 25.4 | 23.6 | – | –
55 | AUAAUUAAGCGAGGAUAUAUAUAGAAUAAUUAUAUAGAAGGCGCAAAACAUGAGGAUCACCCAUGUCACCCAUGUUGUGUGUAA | – | – | 121 | 47.3
